MT1-MMP act inh – inhibitors of human MT1-MMP activation. P50281. HT1080 RFP-PRO-GFP cells, GFP/RFP ratio fluorescence, overnight; percent of plate control window, DMSO zero. GFP/RFP ratio change, % at 20 µM. 0.061% of 360,000 active;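 active = GFP/RFP ratio change of at least 30% with cell ATP level not reduced by more than half and red fluorescence within 50% of control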
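Assay system: HT1080 cells carrying an RFP-PRO-GFP reporter | Dosing: Single dose of 20 µM compound, 1% DMSO final | Incubation: Cells overnight before dosing, compound overnight, 37 °C, 5% CO2 | Evaluation: GFP/RFP fluorescence ratio | Control set: DMSO and RFP-L50D-GFP cell wells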
ADAM17 inh – ADAM17 inhibition, QFRET primary screen. P78536. 0.83% of 370,000 active. recombinant ADAM17, EDANS/DABCYL FRET peptide cleavage. inhibition, % at 6.95 µM;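 active = inhibition above the mean of compounds lying between control limits plus 3 SD, set per campaign, cut at about 8.5% in these data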;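 note: 0% = DMSO-only wells as the low control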
GRIN3A LBD mod – modulates the human NR3A ligand-binding domain; Tm shift relative to glycine control, % at 25 µM; NR3A LBD differential scanning fluorimetry, Tm shift; 0% = protein alone, 100% = glycine-bound protein; 2.5% of 340,000 active; AID 1259313;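 active = melting temperature shift of at least 10% of the positive control shift, at one fixed dose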
ADAM10 inh – inhibitors of human ADAM10; AID 720582; inhibition, % at 7 µM; 0.62% of 370,000 active; O14672; recombinant ADAM10, EDANS/DABCYL FRET peptide cleavage, 3 h;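 active = inhibition above a per-campaign cutoff equal to the mean of compounds falling between control-based bounds plus 3 SD, cut at about 20% in these data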;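 note: 0% = DMSO wells while the 100% control is not disclosed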
MPTP block – inhibitors of mitochondrial permeability transition pore | AID 602449 | isolated mouse mitochondria, Ca2+ swelling absorbance, 30 min | inhibition, % at 10 µM | 1.4% of 360,000 active;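 active = inhibition of 50% or more, scaled per plate between neutral and stimulator controls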;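 note: 0% = DMSO wells given calcium and 100% = 1 mM EGTA wells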
SKN-1 inh – blocks SKN-1 activity in C. elegans. C. elegans VP596 Pgst-4::GFP/RFP ratio, acrylamide-induced, 24 h. inhibition, % at 21.8 µM. 0.49% of 360,000 active. AID 624304;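 active = interference check ratio from 0.5 to 1.5 plus GFP to RFP signal ratio inhibition reaching or exceeding a fixed threshold, cut at about 30% in these data, passing the limit was not always enough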
Starred values were filed as active, the others as inactive; nt = no result given. Hits are enriched below; roughly 4.7% of the tested compounds scored in any of these assays.

SMILES | MT1-MMP act inh | ADAM17 inh | GRIN3A LBD mod | ADAM10 inh | MPTP block | SKN-1 inh
O=C(CSc1nnc(Cn2c(=O)sc3ccccc32)n1CCc1ccccc1)N1CCOCC1 | 3 | 1 | 0 | 7 | -3 | -23
O=C(O)c1cccc(-c2ccc(/C=c3/sc4nc5ccccc5n4c3=O)o2)c1 | -41 | -2 | 4 | 1 | 3 | 8
CCn1nc(C(=O)Nc2cccc3ccccc23)c(Cl)c1Cl | 2 | 0 | -2 | -2 | 0 | -5
COc1ccccc1Cn1c(C)c(C(=O)NCc2cccc(C)c2)sc1=O | 2 | -2 | nt | -2 | 0 | -5
COc1ccc(NC(=O)c2cc(-c3ccccc3)oc2C)cc1 | 3 | 4 | 18* | 8 | 6 | -5
CN(C(=O)c1ccc(NC(=O)c2ccco2)cc1)c1ccccc1 | 3 | -6 | 2 | 2 | -1 | 20
Cc1ccc(S(=O)(=O)NCCc2c[nH]c3ccccc23)cc1 | -2 | 2 | 23* | -1 | 2 | 9
Cc1ccc(C)c(C(=O)NCCN(C)C)c1 | -2 | -4 | 0 | -10 | 1 | -4
Fc1c(F)c(F)c(N/N=C/c2c[nH]c3ccccc23)c(F)c1F | 3 | -5 | 76* | 1 | 2 | 19
CCOc1ccc(N(C)S(=O)(=O)c2ccc(-c3ccc(=O)[nH]n3)s2)cc1 | 4 | 0 | -3 | -1 | -1 | 9
Cc1nc2ccc(NC(=O)c3cccc(S(=O)(=O)N(C)c4ccccc4)c3)cc2s1 | -9 | nt | 18* | nt | 49 | 13
O=C(Nc1ccccc1)c1ccc(S(=O)(=O)NCC2CCCO2)cc1 (stereo not drawn) | 7 | 1 | 0 | 6 | 0 | 14
N#C/C(=C/c1ccc(-c2ccc(S(N)(=O)=O)cc2)o1)C(=O)Nc1ccccc1 | -1 | -23 | 23* | -79 | 4 | 15
COc1ccc2cc(S(=O)(=O)N3CCOCC3)ccc2c1 | -1 | -5 | -4 | 0 | -2 | -8
COCCOc1ccc(C(F)(F)F)cc1NC(=O)Cc1ccc(S(=O)(=O)N2CCOCC2)s1 | -5 | -2 | -3 | 2 | -2 | 12
Cc1nn(-c2ccccc2)cc1/C=N/NC(=O)c1cccs1 | 6 | 0 | 20* | 2 | 2 | 3
Cc1cc(Br)cc(C)c1OCC(=O)NNC(=O)c1cccs1 | 1 | -1 | 13* | 8 | 0 | -13
C[C@H](CO)N1C[C@H](C)[C@@H](CN(C)C(=O)Nc2ccccc2)Oc2ccc(NC(=O)Nc3ccc4c(c3)OCO4)cc2C1=O | 1 | 1 | -9 | -3 | 0 | -7
CCc1ccc(/C=C2/SC(=S)N(CCC(=O)NCCCN3CCOCC3)C2=O)cc1 | -1 | -2 | -2 | 7 | 3 | -11
O=c1c2ccccc2ncn1-c1ccc(Cl)cc1Cl | -3 | -3 | 0 | -1 | 2 | 35*
Clc1ccc2[nH]c(-c3ccccc3)cc2c1 | -6 | -13 | 20* | -44 | 3 | -5
CCCN(CCC)CCNC(=O)c1cc2c(-c3ccc(Cl)cc3)nn(C)c2s1 | 1 | -131 | -1 | -339 | -1 | 11
Cc1c(Cl)cccc1NC(=S)N(CCCN1CCOCC1)Cc1cccs1 | 5 | -4 | 17* | -5 | -1 | -5
Cc1ccc(-n2c(C)cc(C(=O)CN3CCOCC3)c2C)cc1 | 0 | 0 | -3 | 4 | -2 | 20
O=C(NC1CCSC1=O)c1ccc(Oc2ccc(F)cc2)nc1 (stereo not drawn) | 4 | -4 | 0 | 2 | -3 | -13
SMILES | MT1-MMP act inh | ADAM17 inh | GRIN3A LBD mod | ADAM10 inh | MPTP block | SKN-1 inh
CCSC1=C(C#N)C2(CCCCC2)C(C#N)=C(N)N1 | 1 | 3 | -14 | -4 | 0 | 1
O=C(NC(=S)NNC(=O)c1cccs1)c1ccco1 | 7 | 1 | -1 | 7 | 5 | 11
CCN(CC)c1ccc(/C=N/NC(=O)c2c[nH]c3ccccc23)cc1 | 0 | -31 | 9 | -112 | -2 | -4
C/C(=N\NC(=O)c1ccc(C)cc1C)c1ccc2c(c1)Nc1ccccc1S2 | 9 | 5 | 12* | 4 | 3 | 9
COc1cc2c(cc1OC)/C(=C/C(=O)N1CCOCC1)NC(C)(C)C2 | nt | -124 | 11* | -330 | nt | nt
Cc1nn(Cc2ccccc2)c(C)c1NC(=O)CSc1n[nH]c(C)c1[N+](=O)[O-] | 3 | -1 | -2 | -21 | 2 | 6
